# Shown are actives, neighbours in structure and some others; about 1.2% of the full set was active somewhere.
# procasp7 counter: procaspase-7 activators, primary screen, counter-screen for procaspase-3 activator project, biochemical, absorbance, HTS, human. AID 463210, 2010. recombinant procaspase-7, Ac-DEVD-pNA absorbance 405 nm; D23A/D198A/D206A triple mutant, cannot self-cleave; scale: DMSO 0, 5 µM enzyme 100. actives 0.093% (n = 330,000). activation, % at 8.5 µM. Caspase-7 (Homo sapiens), P55210;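 active means percent activation above the screen-wide mean plus 3 SD, cut at about 25% in these data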
#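 Material: Procaspase-7 triple mutant (PC-7 D3A) | Quantity: 2 µM procaspase-7 mutant as dispensed | Reagent: DEVD-pNA substrate | Times: 1 h preincubation, 2 h reaction | Technique: 405 nm absorbance of p-nitroaniline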
# procasp3 activ: activators of human procaspase-3 D3A mutant, primary screen, biochemical, absorbance, PC-3 D3A mutant, single concentration. Caspase-3 (Homo sapiens), P42574. recombinant procaspase-3 D3A, Ac-DEVD-pNA absorbance 405 nm. activation, % at 8.5 µM. actives 0.11% (n = 330,000);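 active means activation above the mean of all tested compounds plus 3 SD, cut at about 21% in these data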
#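 Compound: 8.5 µM single point, 0.8% DMSO / Material: Autoprocessing-dead procaspase-3 D3A mutant enzyme / Timing: 1 h preincubation plus 2 h reaction at 25 °C / Medium: Zinc-free HEPES/NaCl buffer with 0.01% Triton X-100 at pH 7.4 / Technique: 405 nm absorbance of p-nitroaniline, reads at 0 and 120 min / Repeats: one well per compound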
# PP1 inh: PP1-alpha phosphatase inhibitors, primary screen, counter-screen for PP5 inhibitor project, biochemical, fluorescence, OMFP substrate, single point; Serine/threonine-protein phosphatase PP1-alpha catalytic subunit (Homo sapiens), P62136; inhibition, % at 6.7 µM; AID 2235, 2010; actives 0.9% (n = 320,000); purified PP1alpha;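 active means inhibition above the mean inhibition of all tested compounds plus 3 SD, computed separately for each screening campaign, cut at about 15% in these data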
# Target sequence (P62136 whole entry, looked up): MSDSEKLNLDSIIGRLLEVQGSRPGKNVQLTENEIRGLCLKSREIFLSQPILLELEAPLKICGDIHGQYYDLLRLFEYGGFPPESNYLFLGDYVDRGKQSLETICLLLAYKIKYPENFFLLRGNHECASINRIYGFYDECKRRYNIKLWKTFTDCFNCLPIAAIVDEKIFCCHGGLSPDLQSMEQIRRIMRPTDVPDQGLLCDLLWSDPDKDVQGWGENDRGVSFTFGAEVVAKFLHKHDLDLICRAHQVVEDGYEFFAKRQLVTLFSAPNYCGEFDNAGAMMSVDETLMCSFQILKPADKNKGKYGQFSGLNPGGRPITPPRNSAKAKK
# PP5 primary: PP5 phosphatase inhibitors, primary screen, biochemical, fluorescence; Serine/threonine-protein phosphatase 5 (Homo sapiens), P53041; purified PP5c, OMFP substrate fluorescence; inhibition, % at 6.7 µM; actives 0.18% (n = 320,000); AID 1987, 2009;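 active means inhibition above the campaign's mean inhibition across all tested compounds plus 3 SD, cut at about 9.5% in these data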
# Hits are given with their value; – = inactive; · = no result given.
SMILES,procasp7 counter,procasp3 activ,PP1 inh,PP5 primary
O=c1cc(-c2ccc(O)c(O)c2)oc2cc(O)cc(O)c12,–,–,–,–
c1ccc(CNc2nc(-c3ccccc3)nc3ccccc23)cc1,–,–,–,–
O=C(Nc1ccccc1)c1snc2c(=O)[nH]cnc12,–,–,–,–
O=C(COC(=O)c1ccccc1Cc1ccccc1)Nc1ccc(SC(F)F)cc1,–,–,16.1,–
COc1cc(OC)c2c(-c3ccccc3)cc(=O)oc2c1C(CCN1CCN(c2ccccc2)CC1)c1ccc(N(C)C)cc1 (stereo unspecified),–,–,15.9,–
CSc1ccccc1OCc1cc(C(=O)N(C)C(C)c2nc(C)cs2)no1 (stereo unspecified),–,–,–,–
Cc1cccc(CS(=O)(=O)Cc2ccc(C(=O)NC3CCCC3)o2)c1,–,–,–,–
CCOc1ccc(S(=O)(=O)N2CCC(C(=O)NCc3ccncc3)CC2)cc1,–,–,–,–
Cc1ccc2nc(N(CCCN(C)C)C(=O)c3cc(-c4cccs4)nc4ccccc34)sc2c1,–,–,17,–
N=c1c2c(-c3ccccc3)c(-c3ccccc3)n(Cc3ccco3)c2ncn1Cc1ccco1,–,–,16.4,–
CCOC(=O)c1cc(-c2ccc(Cl)cc2)nc2c1c(C)nn2CCC#N,–,–,–,–
Cc1ccc(C(=O)C2=C(O)C(=O)N(Cc3cccnc3)C2c2cccc(Oc3ccccc3)c2)o1 (stereo unspecified),–,–,45,–
CCOC(=O)c1cc(-c2ccc(N3CCOCC3)cc2)nn1-c1ccccc1,–,–,–,–
CNc1nc(-c2ccccn2)nnc1-c1ccccc1,–,–,–,–
Cc1ccc(C2=NN=C(NC(=O)CSc3nc(C)cc(C)n3)SC2)cc1,–,–,–,–
Cc1cc(N2C(=O)C(O)=C(C(=O)c3cc4ccccc4o3)C2c2cccc(Cl)c2)no1 (stereo unspecified),–,–,27,–
O=C(C1=C(O)C(=O)N(CCN2CCOCC2)C1c1ccc([N+](=O)[O-])cc1)c1cc2ccccc2o1 (stereo unspecified),–,–,–,–
Fc1ccc(N/N=C/C=C/c2ccccc2)c(F)c1,–,–,–,–
C[C@@H]1CC=C[C@H]2[C@H]1C(=O)N(Cc1ccccc1)[C@H]2c1ccc(F)c(-c2ccc(N(C)C)cc2)c1,–,–,16.1,–
O=C(Cc1cccs1)N[C@@H]1c2ccccc2CC[C@H]1OCc1ccccc1,–,–,·,·
Cc1cccc(CNc2ccc(C(CC(N)=O)NC(=O)Cc3cccc4ccccc34)cc2[N+](=O)[O-])c1 (stereo unspecified),–,–,17,–
Cc1ccc2[nH]c3nc(N/N=C/c4cccc(O)c4)nnc3c2c1,–,–,16,–
Cc1ccc(CN(c2ccc(C(=O)NCc3ccccn3)cc2)S(C)(=O)=O)cc1,–,–,–,–
Cc1ccc(C)c(S(=O)(=O)N2CCN(C(=O)C3CCN(c4ncnc5sc(C)c(C)c45)CC3)CC2)c1,–,–,–,–
C#CCOCCOCCOCCNc1nc(N2CCOCC2)nc(N2CCN(C(=O)CCCCCCCCCCNC(=O)[C@@H]([C@H](C)CC)n3cc(CCCCCN)nn3)CC2)n1,–,–,–,–
SMILES,procasp7 counter,procasp3 activ,PP1 inh,PP5 primary
CCOC(=O)c1c(CN(C)C)n(C)c2c(O)c(N=NC(N)=O)c3ccc(Br)cc3c12,–,–,17.2,–
O=C(CN1c2ccccc2Sc2ccccc21)NNC(=S)Nc1ccc(Cl)cc1Cl,–,–,20,–
O=C(c1ccc(-c2ccc(Cl)cc2)o1)N1CCN(c2ccc([N+](=O)[O-])cc2Cl)CC1,–,–,16,–
NC(N)=N/N=C/c1ccc(OCc2ccccc2Cl)cc1,–,–,16.7,–
O=C(NCc1cccc(C(F)(F)F)c1)c1cc(Cl)cc(Cl)c1,35.6,–,–,–
NC(=O)[C@@H]1CC2(CC(c3cccc(NC(=O)COc4ccc(Cl)cc4)c3)=NO2)CN1C(=O)COc1ccc(Cl)cc1 (stereo partly specified),–,–,–,–
CCN(CC)S(=O)(=O)c1ccc(OCC(=O)NC2CCS(=O)(=O)C2)c([N+](=O)[O-])c1 (stereo unspecified),–,–,–,–

# Assay outcomes: PubChem BioAssay, The Scripps Research Institute Molecular Screening Center
